In ChEMBL document CHEMBL1145239 (Bioorg Med Chem Lett, 2005) one finds IC50 data, which are given here for 11 compounds.

The structures appear in SMILES notation. pIC50: −log10 of the molar value.

The target of the test is Dipeptidyl peptidase 4 (Rattus norvegicus, UniProt P14740). In words: Inhibitory concentration against rat dipeptidylpeptidase IV. In short, it runs like this:
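DPP-IV activity in rat plasma (10-fold diluted) by fluorescence with Gly-Pro-MCA substrate (100 µmol/L solution added); buffer PBS with 0.003% Brij-35. Inhibitor at various concentrations, room temperature, 60 min. Inhibition relative to solvent control; IC50 by logistic analysis.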

Sequence of Dipeptidyl peptidase 4 (P14740 whole entry): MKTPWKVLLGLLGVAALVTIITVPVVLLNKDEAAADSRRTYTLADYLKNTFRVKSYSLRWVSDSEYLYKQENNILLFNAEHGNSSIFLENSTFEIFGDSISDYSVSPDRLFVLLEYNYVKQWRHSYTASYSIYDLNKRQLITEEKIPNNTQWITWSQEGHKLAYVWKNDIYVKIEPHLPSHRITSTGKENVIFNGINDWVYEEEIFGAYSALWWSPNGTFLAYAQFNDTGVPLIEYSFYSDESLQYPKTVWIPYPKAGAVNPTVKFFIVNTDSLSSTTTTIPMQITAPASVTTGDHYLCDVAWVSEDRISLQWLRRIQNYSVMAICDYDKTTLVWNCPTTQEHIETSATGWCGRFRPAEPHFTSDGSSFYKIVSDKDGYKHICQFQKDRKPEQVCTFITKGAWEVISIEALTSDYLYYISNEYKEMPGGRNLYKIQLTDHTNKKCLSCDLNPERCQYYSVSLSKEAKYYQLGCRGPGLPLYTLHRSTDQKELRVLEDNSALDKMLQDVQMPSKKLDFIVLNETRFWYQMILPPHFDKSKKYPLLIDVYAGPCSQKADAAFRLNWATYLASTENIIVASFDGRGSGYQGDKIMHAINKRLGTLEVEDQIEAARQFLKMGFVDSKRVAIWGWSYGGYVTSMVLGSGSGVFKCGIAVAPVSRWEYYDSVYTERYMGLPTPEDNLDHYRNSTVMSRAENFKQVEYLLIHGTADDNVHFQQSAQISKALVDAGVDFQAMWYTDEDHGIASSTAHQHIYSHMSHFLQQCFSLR

With `N#Cc1ccc(N[C@@H]2CN[C@H](C(=O)N3CCC[C@H]3C#N)C2)cc1`, the negative logarithm of the IC50 (pIC50) (as a rule, −log10 of the IC50, conventionally taken in molar units) is 9.59. Then `N#Cc1ccc(N[C@@H]2CN[C@H](C(=O)N3CCC[C@H]3C#N)C2)cc1C#N`, with 9.77; and `N#C[C@@H]1CCCN1C(=O)[C@@H]1C[C@H](NCc2ccccc2)CN1`, with 8.52.

In turn, `N#C[C@@H]1CCCN1C(=O)[C@@H]1C[C@H](N)CN1` gave a pIC50 of 8.04. On to `N#C[C@@H]1CCCN1C(=O)[C@@H]1C[C@H](NC(=O)Nc2ccccc2)CN1`, for which the pIC50 is 8.96. `N#C[C@@H]1CCCN1C(=O)[C@@H]1C[C@H](NC2CCCCC2)CN1` had a pIC50 of 8.44. `N#C[C@@H]1CCCN1C(=O)[C@@H]1C[C@H](NC(=O)c2ccccc2)CN1` gave a pIC50 of 8.42.

Regarding `COc1ccc(N[C@@H]2CN[C@H](C(=O)N3CCC[C@H]3C#N)C2)cc1`, the negative-log IC50 (pIC50) is 9.55.

The compound `N#C[C@@H]1CCCN1C(=O)[C@@H]1C[C@H](NS(=O)(=O)c2ccccc2)CN1` gave a negative logarithm of the IC50 (pIC50) of 8.41. This pIC50 lies 1.14 log units lower than the previous one.

The compound `N#C[C@@H]1CCCN1C(=O)[C@@H]1C[C@H](NCCc2ccccc2)CN1` had a negative-log IC50 (pIC50) of 8.82. This pIC50 lies 0.41 log units higher than the previous one. Then `COc1ccc(N[C@@H]2CN[C@H](C(=O)N3CCC[C@H]3C#N)C2)cc1OC`, with 9.62.
